Data: PubChem BioAssay AID685 (PCMD, 2007)
About 80 (0.3%) of roughly 30,000 compounds were called active. The sample holds actives, similar compounds and a random draw of the others, so the mix is not that of the screen.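 The calls were made as follows: active = mutant and wild-type yeast strains alike exhibit over 30% growth inhibition; inconclusive = a strain exceeds 50% while the second remains under 30%; inactive = the rest.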

Experiment: yeast growth toxicity, wild-type and mutant, primary screen, cytotoxicity control for eIF2B function restoration project, wild-type and eIF2Bepsilon R284H mutant, A595 (AID 685);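 also: 0% = untreated cell controls and 100% = YPD media blanks without cells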
Details: A595 turbidity, 16 h, stronger effect = higher value, screened at 25 µM (by protocol)
Summary of the method: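 System – wild-type and eIF2Bepsilon-R284H mutant S. cerevisiae, screened separately · Measured by – absorbance at 595 nm (turbidity) · Timing – 16 h compound exposure during growth at 30 °C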

[1] = S. cerevisiae eIF2Bepsilon-R284H mutant growth

Cc1[nH][nH]c(=O)c1N=Nc1ccccc1
growth inhibition [1]: 8.33% | growth inhibition (S. cerevisiae wild-type growth): 25.8% (inactive)

Cc1ccc(C(=O)CSc2nnc(Cn3nnc4ccccc43)n2C)cc1
growth inhibition [1]: 3.7% | growth inhibition (S. cerevisiae wild-type growth): 16.7% (inactive)

Cc1cc(C(=O)Nc2ccccc2N2CCOCC2)c2ccccc2n1
growth inhibition [1]: 15.2% | growth inhibition (S. cerevisiae wild-type growth): 28.1% (inactive)

Cc1ccc(S(=O)(=O)NC(=O)COc2ccccc2C)cc1
growth inhibition [1]: 10.5% | growth inhibition (S. cerevisiae wild-type growth): 6.06% (inactive)

COc1cc2c(cc1OC)C(C(C)C)=NC(C)(C)C2
growth inhibition [1]: 3.13% | growth inhibition (S. cerevisiae wild-type growth): 7.59% (inactive)

Cc1[nH]n(-c2cccc(Cl)c2)c(=O)c1/C=N/n1c(C)nc2ccccc2c1=O
growth inhibition [1]: 2.56% | growth inhibition (S. cerevisiae wild-type growth): 21% (inactive)

O=C(CCS(=O)(=O)c1cccc2nsnc12)N1CCN(c2ccccc2F)CC1
growth inhibition [1]: 12.5% | growth inhibition (S. cerevisiae wild-type growth): 11.5% (inactive)

O=c1[nH]nc(CSCc2ccccc2Cl)[nH]1
growth inhibition [1]: -3.13% | growth inhibition (S. cerevisiae wild-type growth): -3.79% (inactive)

COc1ccc(CCNC(=O)CN(c2ccccc2)S(C)(=O)=O)cc1OC
growth inhibition [1]: 12.8% | growth inhibition (S. cerevisiae wild-type growth): 18.3% (inactive)

CCOC(=O)C1C(=O)NCC1c1ccccc1 (centres undefined)
growth inhibition [1]: 22.1% | growth inhibition (S. cerevisiae wild-type growth): 11.5% (inactive)

COc1ccc(NC(=O)COC(=O)Cn2c(C)nc3ccccc32)cc1OC
growth inhibition [1]: -9.52% | growth inhibition (S. cerevisiae wild-type growth): -7.04% (inactive)

O=C(O)c1cc2ccccc2c(=O)s1
growth inhibition [1]: -9.52% | growth inhibition (S. cerevisiae wild-type growth): 17.3% (inactive)

CCOc1ccc(NC(=O)CCS(=O)(=O)c2ccc3c(c2)CCCN3C(=O)CC)cc1
growth inhibition [1]: 13.5% | growth inhibition (S. cerevisiae wild-type growth): 10.8% (inactive)

CCCCCCNC(=O)CSc1nccn1Cc1ccccc1
growth inhibition [1]: 11.1% | growth inhibition (S. cerevisiae wild-type growth): 20.4% (inactive)

CS(=O)(=O)N(CC(=O)N1CCN(c2ccc(F)cc2)CC1)C1CCCCC1
growth inhibition [1]: 4.76% | growth inhibition (S. cerevisiae wild-type growth): 3.1% (inactive)

CC(C)C[C@@H](N)c1nnc(SCC(=O)c2ccc(Cl)cc2)o1
growth inhibition [1]: -4.76% | growth inhibition (S. cerevisiae wild-type growth): -22.1% (inactive)

COC(=O)c1c(C)c(C)nc(N)c1C#N
growth inhibition [1]: -9.52% | growth inhibition (S. cerevisiae wild-type growth): -10.8% (inactive)

CC1(C)NC(=O)N(CCCCSc2ccc(Cl)cc2)C1=O
growth inhibition [1]: 15.6% | growth inhibition (S. cerevisiae wild-type growth): 21.2% (inactive)

Cc1ccc(S(=O)(=O)N(C)C2(C)CCS(=O)(=O)C2)cc1 (centres undefined)
growth inhibition [1]: 5% | growth inhibition (S. cerevisiae wild-type growth): -6.15% (inactive)

Cc1ccc(N(CC(=O)Nc2cccc(N(C)S(C)(=O)=O)c2)S(C)(=O)=O)cc1
growth inhibition [1]: 16.1% | growth inhibition (S. cerevisiae wild-type growth): 8.21% (inactive)

Cc1ccoc1C(=O)Nc1cccc(Oc2ccccc2)c1
growth inhibition [1]: 20% | growth inhibition (S. cerevisiae wild-type growth): 20.3% (inactive)

CCCc1nc2sc3c(c2c(=O)n1NC(=O)CCCl)CCCC3
growth inhibition [1]: 9.3% | growth inhibition (S. cerevisiae wild-type growth): -7.93% (inactive)

COc1cccc2c1OCC1COc3c(c(=O)n(C)c(=O)n3C)C21 (centres undefined)
growth inhibition [1]: 8.33% | growth inhibition (S. cerevisiae wild-type growth): 14.8% (inactive)

Cc1ccc(-c2cc(C(=O)NCC3CCCO3)c3ccccc3n2)o1 (centres undefined)
growth inhibition [1]: -6.45% | growth inhibition (S. cerevisiae wild-type growth): 6.79% (inactive)

O=C1CC(Sc2ncn[nH]2)C(=O)N1c1ccccc1 (centres undefined)
growth inhibition [1]: 56.8% | growth inhibition (S. cerevisiae wild-type growth): 43.7% (active)

Cn1c(N)c(C(=O)COC(=O)C23CC4CC(CC(C4)C2)C3)c(=O)n(C)c1=O
growth inhibition [1]: 11.6% | growth inhibition (S. cerevisiae wild-type growth): 6.55% (inactive)

OC(CNCC1CCCO1)Cn1c2ccc(Br)cc2c2cc(Br)ccc21 (centres undefined)
growth inhibition [1]: 100% | growth inhibition (S. cerevisiae wild-type growth): 86.7% (active)

Cc1nnc(SCC(=O)NC(=O)NC2CCCC2)n1N
growth inhibition [1]: 17.4% | growth inhibition (S. cerevisiae wild-type growth): 24.3% (inactive)

O=C(O)CCC(=O)NCc1ccc(C(=O)O)cc1
growth inhibition [1]: 16.7% | growth inhibition (S. cerevisiae wild-type growth): 9.62% (inactive)

CN(Cc1ccccc1)C(=O)COc1ccccc1
growth inhibition [1]: 16.7% | growth inhibition (S. cerevisiae wild-type growth): 1.03% (inactive)

COc1ccc(S(=O)(=O)NCc2ccc(C(=O)N(C)Cc3ccco3)cc2)cc1
growth inhibition [1]: 6.06% | growth inhibition (S. cerevisiae wild-type growth): -4.07% (inactive)

COC(=O)Nc1ncc(CN2CCCCC2)s1
growth inhibition [1]: 6.45% | growth inhibition (S. cerevisiae wild-type growth): -0.8% (inactive)

Cc1cc(-c2ccccc2)nc(N2CCC(C(=O)NC34CC5CC(CC(C5)C3)C4)CC2)n1
growth inhibition [1]: -19.1% | growth inhibition (S. cerevisiae wild-type growth): 2.16% (inactive)

CN=C1SC(CC(=O)Nc2ccc(C(=O)O)cc2)C(=O)N1C (centres undefined)
growth inhibition [1]: 10.3% | growth inhibition (S. cerevisiae wild-type growth): 13.1% (inactive)

CCOC(=O)C1=C(C)NC(SC)=NC1c1ccccc1 (centres undefined)
growth inhibition [1]: -3.45% | growth inhibition (S. cerevisiae wild-type growth): -15.1% (inactive)

COc1ccc(N2CCN(C(=O)CCc3nc(-c4ccc(C)cc4)no3)CC2)cc1
growth inhibition [1]: 5% | growth inhibition (S. cerevisiae wild-type growth): 10% (inactive)

CCOCCCNC(=O)c1c[nH]c2cc(C)ccc2c1=O
growth inhibition [1]: -17.9% | growth inhibition (S. cerevisiae wild-type growth): 16.6% (inactive)

C/C(=N\NC(=O)c1nc(C)cc(C)n1)c1ccccc1
growth inhibition [1]: 24.3% | growth inhibition (S. cerevisiae wild-type growth): 15.2% (inactive)

CC(=O)Nc1ccccc1OC(=O)N1CCOCC1
growth inhibition [1]: 2.94% | growth inhibition (S. cerevisiae wild-type growth): 27.7% (inactive)

COc1ccc(O)c(C(=O)c2cnc3onc(C(C)C)c3c2)c1
growth inhibition [1]: -10.5% | growth inhibition (S. cerevisiae wild-type growth): 8.18% (inactive)

COC(=O)C1C(=O)NCC1c1ccc(OC)cc1 (centres undefined)
growth inhibition [1]: 10.3% | growth inhibition (S. cerevisiae wild-type growth): 14.6% (inactive)

Cc1cc(C)cc(NC(=O)C2CCN(c3nc(C)cc(C)n3)CC2)c1
growth inhibition [1]: -2.94% | growth inhibition (S. cerevisiae wild-type growth): 5.33% (inactive)

CCOCCCNC(=O)C(NC(=O)CNC(=O)c1ccccc1)c1ccc(C)cc1 (centres undefined)
growth inhibition [1]: 0% | growth inhibition (S. cerevisiae wild-type growth): 1.25% (inactive)

CN1CCN(C(=O)Cn2c(C(F)(F)F)nc3ccccc32)CC1
growth inhibition [1]: 25% | growth inhibition (S. cerevisiae wild-type growth): 9.62% (inactive)

CCOc1cc(NC(=O)c2cnccn2)c(OCC)cc1NC(=O)c1ccc(C)cc1
growth inhibition [1]: -33.3% | growth inhibition (S. cerevisiae wild-type growth): -5.09% (inactive)

CCN1CCCC1Cn1cnc2c([nH]c3cc(OC)ccc32)c1=O (centres undefined)
growth inhibition [1]: 8.7% | growth inhibition (S. cerevisiae wild-type growth): 10% (inactive)

CCN(CC)S(=O)(=O)c1ccc2c3c(cccc13)C(=O)S2
growth inhibition [1]: -4.76% | growth inhibition (S. cerevisiae wild-type growth): 16.2% (inactive)

CC(C)NC(=O)C(=O)NCCN1CCN(S(=O)(=O)c2ccc(Cl)cc2)CC1
growth inhibition [1]: 7.69% | growth inhibition (S. cerevisiae wild-type growth): 7.31% (inactive)

CCOC(=O)C1=C(CSc2nccn2C)NC(=O)NC1c1ccc(OC)cc1 (centres undefined)
growth inhibition [1]: 5.26% | growth inhibition (S. cerevisiae wild-type growth): 17.1% (inactive)

CCCc1nc(NCc2ccc3c(c2)OCO3)c2nnn(Cc3ccccc3Cl)c2n1
growth inhibition [1]: -4.84% | growth inhibition (S. cerevisiae wild-type growth): -14.3% (inactive)

CCCCNC(=O)C1CCCN(S(=O)(=O)c2ccc(S(=O)(=O)NCC(C)C)cc2)C1 (centres undefined)
growth inhibition [1]: 28.2% | growth inhibition (S. cerevisiae wild-type growth): 0.77% (inactive)

CC1CC2=C(CC1/C=N/NC(N)=S)C(C)(C)CCC2 (centres undefined)
growth inhibition [1]: 41.9% | growth inhibition (S. cerevisiae wild-type growth): 30% (active)

CCN(CC)CCn1c(=S)[nH]c2ncccc2c1=O
growth inhibition [1]: 5.13% | growth inhibition (S. cerevisiae wild-type growth): 11.5% (inactive)

O=C(NC(=O)c1ccccc1)NC(=O)c1ccccc1
growth inhibition [1]: 5.26% | growth inhibition (S. cerevisiae wild-type growth): 12.5% (inactive)

COc1ccccc1NC(=O)C1CCCN(c2cc(C)nc3ncnn23)C1 (centres undefined)
growth inhibition [1]: -7.89% | growth inhibition (S. cerevisiae wild-type growth): 2.42% (inactive)

O=S(=O)(NCC1OCCc2ccccc21)c1ccccc1 (centres undefined)
growth inhibition [1]: 15.2% | growth inhibition (S. cerevisiae wild-type growth): 16.1% (inactive)

CC(=O)Nc1cccc(Oc2cc(C#N)c(C#N)cc2N2CCOCC2)c1
growth inhibition [1]: -4.55% | growth inhibition (S. cerevisiae wild-type growth): -7.1% (inactive)
